Experimental data as given in ChEMBL document CHEMBL1130178, “Synthesis and evaluation of novel fluorinated methotrexate derivatives for application to rheumatoid arthritis treatment” (J Med Chem, 1997).
≈ marks a conversion by molar mass, not a printed value.

How the values were obtained:
[1] = Inhibitory activity against LPS-stimulated B cell proliferation.; type: functional, cell-based, Mus musculus
Summary of the method: (§1)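 Mouse spleen cells stimulated with mitogen, concanavalin A for T cells or lipopolysaccharide for B cells; inhibition of proliferative response measured, IC50 in ng/mL.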

EL4 = assay: Inhibitory growth of EL4 thymoma cell line from C57BL/6 mice; type: functional, cell-based; conditions: Mus musculus
Summary of the method: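 EL4 thymoma cells (C57BL/6 origin), 4 × 10^4 per well, exposed to compound in DMSO at final 0–50 μg/mL for 1 day at 37 °C, 5% CO2, humidified air; proliferation then measured.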

Mus musculus [2] = species: Mus musculus; assay: Compound dose suppressing antibody production by 75% in mice; type: functional
Summary of the method: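 Female BDF1 mice (6 weeks old) immunized i.v. with 1 × 10^8 SRBC; sodium salt dissolved in water given orally days 1–3. Serum taken day 7; two-fold serial dilutions in PBS with 5 × 10^-5 M 2-mercaptoethanol mixed with 1% SRBC, 14 h at 25 °C; hemagglutination titer read visually. Dose giving 75% suppression, mg/kg.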

T-cell [3] = assay: Inhibitory activity against Con A-stimulated Tcell proliferation.; type: functional, cell-based, Mus musculus; summary of the method: as §1
[4] = Compound dose causing lethality in mice; type: toxicity; conditions: mouse, in vivo
Summary of the method: (§2)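 Female BDF1 mice (6 weeks old) were immunized iv with 1 × 10^8 SRBC, then given the test compound's sodium salt in water per os on days 1–3. Serum was taken on day 7 and serially two-fold diluted in PBS with 5 × 10^-5 M 2-mercaptoethanol. 1% SRBC was added, plates were held 14 h at 25 °C, and hemagglutination titer was read visually. Lethal dose is the dose (mg/kg) at which one mouse died; index = lethal dose / dose giving 75% suppression.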

[5] = Safety index = Ratio of lethal dose / suppressive dose value; type: toxicity; conditions: for selectivity ratio: read-out: Safety index; summary of the method: as §2
Mus musculus [6] = assay: secondary antibody response in mice at 0.625 mg/kg; type: functional
Summary of the method: (§3)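 Female BDF1 mice (6 weeks old) immunized i.v. with 1 × 10^5 SRBC on days 0, 7 and 14; sodium salt in water given orally 5 days/week from day 0 (15 doses). Serum taken day 20; hemagglutination titer by serial two-fold dilution with 1% SRBC, 14 h at 25 °C, read visually; mean log2 titer ± SD.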

Mus musculus [7] = assay: secondary antibody response in mice at 1.25 mg/kg; type: functional; summary of the method: as §3
Mus musculus [8] = assay: secondary antibody response in mice at 2.5 mg/kg; type: functional; summary of the method: as §3
Rattus norvegicus = species: Rattus norvegicus; assay: Effect on RA model was examined using adjuvant arthritis in rats.; type: functional
Summary of the method: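 Female Lewis rats (7 weeks, 140–160 g) sensitized by s.c. injection into left hind paw of liquid paraffin containing 0.5 mg Mycobacterium butyricum. 0.6% suspension in arabic gum given orally 5 days/week from day 1 (12 doses). Uninjected paw volume measured by plethysmometer until day 17; ED50 from inhibition versus vehicle control.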

[9] = Lethal dose in rats.; type: toxicity; conditions: rat, in vivo
[10] = Ratio of LD50 / ED50 value against adjuvant arthritis in rats.; type: functional
Summary of the method: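 Female Lewis rats (7 weeks, 140–160 g) sensitized by subcutaneous injection into left hind paw of 0.05 mL liquid paraffin containing 0.5 mg Mycobacterium butyricum. Compound given orally as 0.6% suspension in arabic gum, five days a week from day 1 (12 days total). Uninjected paw volume measured by plethysmometer until day 17; inhibition versus vehicle control gives ED50; index is LD50/ED50.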

T-cell [11] = assay: Inhibitory activity against Con A-stimulated T cell proliferation.; type: functional, cell-based; conditions: Mus musculus; summary of the method: as §1
[12] = Mus musculus, T-cell, read-out: IC50
[13] = Rattus norvegicus, read-out: ED50

SMILES | IC50 [1] [ng/mL] | IC50 (EL4) [µM] | Suppressive dose (Mus musculus [2]) [mg/kg] | IC50 (T-cell [3]; [12]) [ng/mL] | Lethal dose [4] [mg/kg] | Safety index [5] | IC50 (T-cell [3]; t-cell) [ng/mL] | ED50 (Rattus norvegicus; [13]) [mg/kg] | LD50 ([9]; read-out: LD50) [mg/kg] | selectivity ratio [5] | Ratio [10] | other results
CCCc1cc(C(=O)N[C@@H](CC(F)C(=O)O)C(=O)O)ccc1NCc1cnc2nc(N)nc(N)c2n1 (stereo in doubt; form 1) | 22.2 (≈ 0.0444 µM) | > 100 | 10 | 5.3 (≈ 0.0106 µM) | 200 | 40 | – | – | – | – | – | –
Nc1nc(N)c2nc(CNc3ccc(C(=O)N[C@@H](CC(F)C(=O)O)C(=O)O)cc3C(F)(F)F)cnc2n1 (stereo in doubt; 2vt) | 19.5 (≈ 0.037 µM) | > 100 | 5 | – | – | – | 16.8 (≈ 0.0319 µM) | – | – | – | – | –
Nc1nc(N)c2nc(CNc3ccc(C(=O)N[C@@H](CC(F)C(=O)O)C(=O)O)cc3C(F)(F)F)cnc2n1 (stereo in doubt; 2ve) | 14.3 (≈ 0.0272 µM) | – | – | – | – | – | 8 (≈ 0.0152 µM) | – | – | – | – | –
Cc1cc(C(=O)N[C@@H](CC(F)C(=O)O)C(=O)O)sc1N(C)Cc1cnc2nc(N)nc(N)c2n1 (stereo in doubt; form 1) | 14.9 (≈ 0.0303 µM) | > 100 | 10 | – | > 180 | > 18 | 11.5 (≈ 0.0234 µM) | – | – | – | – | –
CCc1cc(C(=O)N[C@@H](CC(F)C(=O)O)C(=O)O)ccc1NCc1cnc2nc(N)nc(N)c2n1 (stereo in doubt; form 1) | 9.7 (≈ 0.0199 µM) | > 100 | 1.25 | 3.8 (≈ 0.00781 µM) | 100 | – | – | 0.8 | 20 | 160 | 25 | Log2 (Mus musculus [6]; 0.625 mg/kg): 4.8; Log2 (Mus musculus [7]; 1.25 mg/kg): 3.8; Log2 (Mus musculus [8]; 2.5 mg/kg): 3.2
Nc1nc(N)c2nc(CNc3ccc(C(=O)N[C@@H](CC(F)C(=O)O)C(=O)O)cc3Cl)cnc2n1 (stereo partly drawn) | 11.8 (≈ 0.0239 µM) | > 100 | 0.8 | 4.3 (≈ 0.00872 µM) | 80 | – | – | – | – | 100 | – | –
CN(Cc1cnc2nc(N)nc(N)c2n1)c1ccc(C(=O)N[C@@H](CCC(=O)O)C(=O)O)cc1 [METHOTREXATE] | 12.5 (≈ 0.0275 µM) | 1.57 | 0.625 | – | 40 | – | – | 0.058 | 0.82 | 64 | – | Log2 (Mus musculus [6]): 5.4; Log2 (Mus musculus [7]): 4.2; Log2 (Mus musculus [8]): 4; IC50 (T-cell [11]): 6.1 ng/mL (≈ 0.0134 µM); Safety index [10]: 14.1
Cc1cc(C(=O)N[C@@H](CC(F)C(=O)O)C(=O)O)sc1N(C)Cc1cnc2nc(N)nc(N)c2n1 (stereo in doubt; form 2) | 5.1 (≈ 0.0104 µM) | – | 5 | – | 150 | 60 | 3.8 (≈ 0.00772 µM) | 0.8 | 46 | – | 57.5 | –
Cc1cc(C(=O)N[C@@H](CC(F)C(=O)O)C(=O)O)ccc1NCc1cnc2nc(N)nc(N)c2n1 (stereo in doubt; form 1) | 9.9 (≈ 0.021 µM) | > 100 | 0.31 | 7.8 (≈ 0.0165 µM) | 12.5 | – | – | – | – | 40 | – | –
Cc1cc(C(=O)N[C@@H](CC(F)C(=O)O)C(=O)O)ccc1NCc1cnc2nc(N)nc(N)c2n1 (stereo in doubt; form 2) | 16.5 (≈ 0.0349 µM) | – | 1.25 | – | 100 | 80 | 10.7 (≈ 0.0226 µM) | – | – | – | – | –
Nc1nc(N)c2nc(CNc3ccc(C(=O)N[C@@H](CC(F)C(=O)O)C(=O)O)cc3Br)cnc2n1 (stereo partly drawn) | 8.2 (≈ 0.0153 µM) | > 100 | 5 | 2.1 (≈ 0.00391 µM) | > 200 | – | – | 0.43 | 20 | > 80 | 46.5 | –
CN(Cc1cnc2nc(N)nc(N)c2n1)c1ccc(C(=O)N[C@@H](CC(F)C(=O)O)C(=O)O)cc1 (stereo in doubt; 2ie) | 21 (≈ 0.0445 µM) | – | 50 | – | 600 | – | 25.9 (≈ 0.0548 µM) | – | – | 12 | – | –
CN(Cc1cnc2nc(N)nc(N)c2n1)c1ccc(C(=O)N[C@@H](CC(F)C(=O)O)C(=O)O)cc1 (stereo in doubt; 2it) | 61.5 (≈ 0.13 µM) | > 100 | >400 | – | – | – | 64.6 (≈ 0.137 µM) | – | – | – | – | –
Nc1nc(N)c2nc(CNc3ccc(C(=O)N[C@@H](CC(F)C(=O)O)C(=O)O)cc3F)cnc2n1 (stereo partly drawn) | 22.7 (≈ 0.0476 µM) | > 100 | 1.25 | 9.4 (≈ 0.0197 µM) | 200 | – | – | 0.62 | 29 | 160 | 46.8 | Log2 (Mus musculus [6]): 6.2; Log2 (Mus musculus [7]): 6.8; Log2 (Mus musculus [8]): 5.2
CCc1cc(C(=O)N[C@@H](CC(F)C(=O)O)C(=O)O)ccc1NCc1cnc2nc(N)nc(N)c2n1 (stereo in doubt; form 2) | 9.2 (≈ 0.0189 µM) | – | 2.5 | – | 150 | 120 | 3.2 (≈ 0.00658 µM) | – | – | – | 12.2 | Log2 (Mus musculus [6]; 0.625 mg/kg): 5.4; Log2 (Mus musculus [7]; 1.25 mg/kg): 5.2; Log2 (Mus musculus [8]; 2.5 mg/kg): 4.6; ED50 (Rattus norvegicus): 0.89 mg/kg; LD50 [9]: 10.9 mg/kg
